Measurements gathered from unrelated publications.
Matrix: plasma

Compound	system	conditions	Tmax
NS(=O)(=O)OC[C@@H]1C[C@@H](n2ccc3c(N[C@H]4CCc5ccccc54)ncnc32)C[C@@H]1O	human	intravenous, 20 mg/m², patients	1.03 h
CNC(=O)n1ccc2cc(Oc3ccnc(NC(=O)c4ccc(C5CCN(CCO)CC5)cc4)c3)c(OCCOC)cc21	human	oral, 35 mg, single dose, fasted, healthy volunteers	3 h
CC(C)n1c(Nc2cccnc2)nc2cnc(Nc3ccc(N4CCN(C)CC4)cc3)nc21	male human	oral, 100 mg, single dose, healthy volunteers	1.5 h
CN1CC[C@@H](c2c(O)cc(O)c3c(=O)cc(-c4ccc(C(F)(F)F)cc4Cl)oc23)[C@@H]1CO	human	oral, 200 mg, patients	5.2 h
COc1ccc([C@@H](O)c2cc(-c3ncnc4cc(N5CCOCC5)ccc34)c(F)cc2Cl)nn1	human	oral, 400 mg, single dose, patients	1.08 h
Cl.[2H]C([2H])([2H])CC(=O)c1cnc(NC(=O)C2CC2)cc1Nc1cccc(-c2ncn(C([2H])([2H])[2H])n2)c1OC	human	oral, 20 mg, multiple doses, once daily, fasted	2.1 h
C[C@H](O)C(=O)C1=Nc2c(nc(N)[nH]c2=O)NC1	human	oral, 20 mg/kg, single dose, healthy volunteers	4 h
Cn1cc(Nc2nc(N)nc(-c3cccc(-n4ccc5cc(C6CC6)cc(F)c5c4=O)c3CO)n2)cn1	human	oral, 900 mg, single dose, fasted, suspension	4 h
Cc1ccc(C(=O)Nc2ccc(CN3CCN(C)CC3)c(C(F)(F)F)c2)cc1C#Cc1cnc2[nH]ncc2c1	human	oral, 40 mg, healthy volunteers	8 h
